Data reported in ChEMBL document CHEMBL4689842, “EUbOPEN Chemogenomics Library wave 1” (2021).
“And” between values parts separate entries of the source, which are not always exact repeats. Equal entries are not always repeated.

Experiments:
Type in all cases: toxicity, cell-based
[1] = tested on: Fibroblast; assay: Incucyte cell viability with human fibroblast; settings: 10 µM, compound concentration 10 uM; further: filed as whole numbers so only -1 and 0 and 1 occur
[2] = tested on: U2OS; assay: Incucyte cell viability with U2OS; settings: human, 10 µM, compound concentration 10 uM; further: filed as whole numbers so only -1 and 0 and 1 occur
[3] = tested on: U2OS; assay: Multiplex assay against U2OS; settings: human, 10 µM, compound concentration 10 uM
How it was run: (§1)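 Compound was added to live cells that had been stained at seeding with Hoechst33342, BioTracker Green Microtubule Cytoskeleton Dye, MitoTracker Red and Annexin V Alexa Fluor 680, and imaging followed on a CQ1 microscope at 37°C and 5% CO2. CellPathfinder machine-learning gating divided cells into Hoechst high-intensity objects or normal cells, normal cells into healthy, pyknosed or fragmented nuclei, and pyknosed cells into mitotic or apoptotic. Tubulin, mitochondrial-mass and membrane-permeability phenotypes are per cents of healthy-nucleus cells.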

[4] = tested on: HEK-293T; assay: Incucyte cell viability with HEK293T; settings: human, 10 µM, compound concentration 10 uM; further: filed as whole numbers so only -1 and 0 and 1 occur
[5] = tested on: HEK-293T; assay: Multiplex assay against HEK293T; settings: human, 10 µM, compound concentration 10 uM; how it was run: as §1;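 on Population Tubulin-Different-Phenotype (%): share of the cells with healthy nuclei that show this phenotype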
[6] = 6 h, replicate number 1, timepoint 6 hours
[7] = 12 h, replicate number 1, timepoint 12 hours
[8] = 18 h, replicate number 1, timepoint 18 hours
[9] = 24 h, replicate number 1, timepoint 24 hours

C1=N/C2=N/c3ccc(OCCN4CCCC4)c(c3)COC/C=C\COCc3cccc(c3)C(=C1)N2
Growth Rate [1, 6]: 0 | Growth Rate [1, 7]: 0 | Growth Rate [1, 8]: 0 | Growth Rate [1, 9]: 0 | Growth Rate ([2]; 0 h, replicate number 1, timepoint 0 hours): 0 | Growth Rate [2, 6]: 0 | Growth Rate [2, 7]: 0 | Growth Rate [2, 8]: 0 | Growth Rate [2, 9]: 0 | Population Apoptotic (%) ([3]; 12 h, replicate 1): 87% and 88% and 55% | Population Fragmented Nuclei (%) ([3]; 12 h, replicate 1): 35% and 19% and 20% | Population Hoechst High Intensity Objects (%) ([3]; 12 h, replicate 1): 6% and 13% | Population Normal (%) ([3]; 12 h, replicate 1): 93% and 86% | Population Pyknosed Nuclei (%) ([3]; 12 h, replicate 1): 44% and 67% and 25% | Population Tubulin-Different-Phenotype (%) ([3]; 12 h, replicate 1): 94% and 60% | Total Cell Count ([3]; 12 h, replicate 1): 194 and 177 and 149 | Population Apoptotic (%) ([3]; 12 h, replicate 2): 90% and 68% | Population Fragmented Nuclei (%) ([3]; 12 h, replicate 2): 53% and 29% | Population Hoechst High Intensity Objects (%) ([3]; 12 h, replicate 2): 16% and 10% and 7% | Population Normal (%) ([3]; 12 h, replicate 2): 83% and 89% and 92% | Population Pyknosed Nuclei (%) ([3]; 12 h, replicate 2): 27% and 53% and 22% | Population Tubulin-Different-Phenotype (%) ([3]; 12 h, replicate 2): 55% and 100% and 43% | Total Cell Count ([3]; 12 h, replicate 2): 154 and 71 and 158 | Population Apoptotic (%) ([3]; 24 h, replicate 1): 98% and 82% | Population Fragmented Nuclei (%) ([3]; 24 h, replicate 1): 23% and 31% and 11% | Population Hoechst High Intensity Objects (%) ([3]; 24 h, replicate 1): 14% and 15% | Population Mitochondria Different-Phenotype (%) ([3]; 24 h, replicate 1): 100% and 88% and 63% | Population Normal (%) ([3]; 24 h, replicate 1): 85% and 84% | Population Pyknosed Nuclei (%) ([3]; 24 h, replicate 1): 75% and 54% and 32% | Population Tubulin-Different-Phenotype (%) ([3]; 24 h, replicate 1): 100% and 88% and 69% | Total Cell Count ([3]; 24 h, replicate 1): 179 and 191 and 200 | Population Apoptotic (%) ([3]; 24 h, replicate 2): 100% and 96% and 88% | Population Membrane Permeable-Phenotype (%) ([3]; 24 h, replicate 2): 50% and 81% and 33% | Population Mitochondria Different-Phenotype (%) ([3]; 24 h, replicate 2): 20% and 57% | Population Mitotic Cells (%) ([3]; 24 h, replicate 2): 0% and 3% and 11% | Population Normal (%) ([3]; 24 h, replicate 2): 83% and 67% and 90% | Population Tubulin-Different-Phenotype (%) ([3]; 24 h, replicate 2): 40% and 61% | Total Cell Count ([3]; 24 h, replicate 2): 154 and 69 and 193 | Population Apoptotic (%) ([3]; 48 h, replicate 1): 100% | Population Fragmented Nuclei (%) ([3]; 48 h, replicate 1): 28% | Population Healthy Nuclei (%) ([3]; 48 h, replicate 1): 1% | Population Hoechst High Intensity Objects (%) ([3]; 48 h, replicate 1): 16% | Population Membrane Permeable-Phenotype (%) ([3]; 48 h, replicate 1): 100% | Population Mitochondria Different-Phenotype (%) ([3]; 48 h, replicate 1): 100% | Population Mitotic Cells (%) ([3]; 48 h, replicate 1): 0% | Population Normal (%) ([3]; 48 h, replicate 1): 83% | Population Pyknosed Nuclei (%) ([3]; 48 h, replicate 1): 70% | Population Tubulin-Different-Phenotype (%) ([3]; 48 h, replicate 1): 100% | Total Cell Count ([3]; 48 h, replicate 1): 162 | Population Fragmented Nuclei (%) ([3]; 48 h, replicate 2): 19% | Population Healthy Nuclei (%) ([3]; 48 h, replicate 2): 33% | Population Hoechst High Intensity Objects (%) ([3]; 48 h, replicate 2): 37% | Population Membrane Permeable-Phenotype (%) ([3]; 48 h, replicate 2): 92% | Population Mitochondria Different-Phenotype (%) ([3]; 48 h, replicate 2): 92% | Population Normal (%) ([3]; 48 h, replicate 2): 62% | Population Pyknosed Nuclei (%) ([3]; 48 h, replicate 2): 47% | Population Tubulin-Different-Phenotype (%) ([3]; 48 h, replicate 2): 92% | Total Cell Count ([3]; 48 h, replicate 2): 70 | Growth Rate [4, 6]: 0 | Growth Rate [4, 7]: 0 | Growth Rate [4, 8]: 0 | Growth Rate [4, 9]: 0 | Population Fragmented Nuclei (%) ([5]; 12 h, replicate 1): 34% and 21% and 25% | Population Hoechst High Intensity Objects (%) ([5]; 12 h, replicate 1): 26% and 14% and 21% | Population Membrane Permeable-Phenotype (%) ([5]; 12 h, replicate 1): 14% and 13% and 0% | Population Normal (%) ([5]; 12 h, replicate 1): 73% and 85% and 78% | Population Pyknosed Nuclei (%) ([5]; 12 h, replicate 1): 52% and 47% and 73% | Total Cell Count ([5]; 12 h, replicate 1): 695 and 596 and 237 | Population Membrane Permeable-Phenotype (%) ([5]; 12 h, replicate 2): 4% and 5% | Population Mitochondria Different-Phenotype (%) ([5]; 12 h, replicate 2): 89% and 81% and 50% | Population Normal (%) ([5]; 12 h, replicate 2): 77% and 79% and 94% | Population Pyknosed Nuclei (%) ([5]; 12 h, replicate 2): 54% and 88% and 38% | Population Tubulin-Different-Phenotype (%) ([5]; 12 h, replicate 2): 82% and 72% and 94% | Population Apoptotic (%) ([5]; 24 h, replicate 1): 87% and 58% and 29%
